Experimental data: ChEMBL document CHEMBL1821687, “Discovery, synthesis, and biological evaluation of novel SMN protein modulators” (J Med Chem, 2011)

How the values were obtained:
[1] = target: Survival motor neuron protein (Homo sapiens) (UniProt Q16637); experiment: Activation of SMN expressed in HEK293 cells assessed as concentration required to reach 50% of maximum luciferase signal by SMN2-promotor driven luciferase reporter gene assay; format: cell-based
Outline: (§1)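 HEK-293 cells stably carrying the SMN2 reporter construct, kept in DMEM with 10% FCS, glutamax, pyruvate, pen/strep and 200 µg/mL hygromycin, and assayed without hygromycin. 2,000 cells/well were plated and adhered overnight at 37 °C, 5% CO2. Compounds were added as a 7-point titration, 50 µM to 25 nM final, in 0.46% DMSO, for 30–36 h. OneGlo luminescence was normalized to 4.5 mM sodium butyrate (100%) and DMSO (0%).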

[2] = target: Survival motor neuron protein (Homo sapiens) (UniProt Q16637); experiment: Activation of SMN expressed in HEK293 cells assessed as rate of induction by SMN2-promotor driven luciferase reporter gene assay relative to basal level; format: cell-based; design: concentration or dose not given beside the values; outline: as §1
[3] = Half-life in human serum; format: ADME, cell-free
Caco-2 [4] = experiment: Apparent permeability from basolateral side to apical side of human Caco2 cells at 10 uM; format: ADME, cell-based; settings: caco-2, 10 µM
[5] = target: T1, Luciferin 4-monooxygenase (Luciola lateralis, UniProt Q01158); experiment: Inhibition of fire fly luciferase; design: species or system Aquatica lateralis; settings: read-out: IC50
T1 sequence (Q01158 whole entry): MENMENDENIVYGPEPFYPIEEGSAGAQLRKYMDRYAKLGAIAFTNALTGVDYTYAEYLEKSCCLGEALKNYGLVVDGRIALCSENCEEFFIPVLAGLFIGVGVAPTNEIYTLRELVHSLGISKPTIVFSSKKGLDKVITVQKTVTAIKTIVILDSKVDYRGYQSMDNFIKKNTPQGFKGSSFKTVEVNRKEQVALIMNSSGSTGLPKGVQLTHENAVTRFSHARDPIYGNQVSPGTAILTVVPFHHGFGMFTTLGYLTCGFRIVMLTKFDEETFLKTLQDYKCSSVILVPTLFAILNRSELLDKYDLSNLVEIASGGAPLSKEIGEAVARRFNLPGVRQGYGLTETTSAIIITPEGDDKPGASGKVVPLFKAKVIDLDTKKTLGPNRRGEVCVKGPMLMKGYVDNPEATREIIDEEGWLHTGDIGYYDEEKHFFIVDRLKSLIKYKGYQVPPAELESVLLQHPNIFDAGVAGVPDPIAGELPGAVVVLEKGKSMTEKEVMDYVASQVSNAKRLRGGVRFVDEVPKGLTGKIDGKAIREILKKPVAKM

Caco-2 [6] = experiment: Apparent permeability from apical side to basolateral side of human Caco2 cells at 10 uM; format: ADME, cell-based; settings: caco-2, 10 µM

Survival motor neuron protein (Homo sapiens), sequence (Q16637 whole entry): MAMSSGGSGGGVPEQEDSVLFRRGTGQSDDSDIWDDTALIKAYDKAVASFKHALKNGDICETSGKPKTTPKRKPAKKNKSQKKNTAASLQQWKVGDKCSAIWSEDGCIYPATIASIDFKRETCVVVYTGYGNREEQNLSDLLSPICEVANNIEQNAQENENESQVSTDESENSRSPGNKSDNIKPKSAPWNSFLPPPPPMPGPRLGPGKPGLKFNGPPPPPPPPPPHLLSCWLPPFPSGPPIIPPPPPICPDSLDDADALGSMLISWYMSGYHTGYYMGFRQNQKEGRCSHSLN

| Papp (Caco-2 [4]) [×10⁻⁶ cm/s] | IC50 [5] [µM] | Papp (Caco-2 [6]) [×10⁻⁶ cm/s] | Compound | Activity [1] [µM] | Activity [2] [%] | half-life [3] [min] |
| --- | --- | --- | --- | --- | --- | --- |
| – | – | – | NC(=O)C1CCN(c2ncc(-c3ccc(Br)cc3)s2)CC1 | 0.224 | 599 | – |
| – | – | – | CN(C)c1cccc(-c2nccc(N3CCC(C(N)=O)CC3)n2)c1 | 12.2 | 306 | – |
| – | – | – | NC(=O)C1CCN(c2nc(-c3ccc4c(c3)OCCCO4)cs2)CC1 | 0.49 | 443 | – |
| – | – | – | COc1ccc(-c2csc(N3CCC(C(N)=O)CC3)n2)cc1 | 7.72 | 209 | – |
| – | – | – | NC(=O)C1CCN(c2ncc(-c3ccc(Cl)cc3)s2)CC1 | 0.154 | 498 | – |
| – | – | – | CNC(=O)C1CCN(c2nc(-c3ccc(Br)cc3)cs2)CC1 | 7.72 | 101 | – |
| – | – | – | NC(=O)C1CCN(c2nc(-c3ccc(Oc4ccccc4)cc3)cs2)CC1 | 4.87 | 240 | – |
| – | – | – | CCCC(=O)[O-].[Na+] [SODIUM BUTYRATE] | – | – | 6 |
| – | – | – | N#Cc1ccc(-c2csc(N3CCC(C(N)=O)CC3)n2)cc1 | 9.72 | 49 | – |
| 12 | 1.6 | 32.6 | O=C(O)C1CCN(c2nc(-c3ccc(Br)cc3)cs2)CC1 | 4.87 | 554 | – |
| – | – | – | NC(=O)C1CCN(c2nc(-c3ccccc3F)cs2)CC1 | 2.44 | 274 | – |
